These results are taken from ChEMBL document CHEMBL5653612, “Catalytic site remodelling of the DOT1L methyltransferase by selective inhibitors” (Nat Commun, 2012).

Structures are written as SMILES. The source made the active and inactive calls. The rule behind the calls is not given here.

Series [1] deals with MOLM-13. Put plainly: Downregulation of H3K79me2 in human MOLM-13 cells at 1 uM by immuno blot analysis. The note with it: time 3-7 day, TDE = time-dependent effect. The format is functional, cell-based. A digest of the protocol:
(§1)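 Exponentially growing Molm13 cells were plated at 2 × 10^5 per well in 2 ml and exposed to 1 μM compound or DMSO for the indicated times. Extracted histones (3 μg) were run on 10% Bis-Tris gels and transferred to nitrocellulose. Blots were probed with primary antibody (1:1000 in 5% milk/TBS-T), then anti-rabbit secondary, with chemiluminescent detection.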

Series [2] addresses D(1A) dopamine receptor (Homo sapiens) (UniProt P21728). Put plainly: Inhibition of human dopamine D1 receptor at 1 uM relative to control.
For series [3], the species on record is Homo sapiens. Description: Inhibition of human nicotinic acetylcholine at 1 uM relative to control.
The species entered for series [4] is Rattus norvegicus. Put plainly: Inhibition of rat central GABAA receptor at 1 uM by flunitrazepam radioligand binding assay relative to control.
Series [5] can be described thus: Apparent permeability across apical to basolateral side in human Caco-2 cells at 10 uM incubated for 90 mins at pH 7.4 by LC/MS analysis. The format is ADME, cell-based. The following applies: Caco-2, pH 7.4. In general terms: Passage across Caco-2 layers is used to estimate intestinal permeability.
Series [6] concerns the target Histone-lysine N-methyltransferase KMT5C (Homo sapiens) (UniProt Q86Y97). Description: Inhibition of SUV420H2 (unknown origin) using H4 K20Me1 peptide in presence of SAM. A digest of the protocol: (§2)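 Radiometric methyltransferase panel in which 3H-SAM, at or below each enzyme's Km, methylates biotinylated peptide substrates. They were quenched with 7.5 M guanidine-HCl, diluted, captured on streptavidin flash plates for 1 h, and counted by scintillation.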

Series [7] addresses Histone-lysine N-methyltransferase, H3 lysine-79 specific (Homo sapiens, UniProt Q8TEK3). Description: Binding affinity to recombinant N-terminal DOT1L (1 to 420 residues) (unknown origin) expressed in Escherichia coli (DE3) assessed as dissociation constant by surface plasmon resonance assay. A general note: Surface plasmon resonance follows binding to a sensor surface in real time, without labels.

The target of series [8] is Beta-2 adrenergic receptor (Homo sapiens) (UniProt P07550). Put plainly: Inhibition of human Adrenergic beta 2 receptor at 1 uM relative to control.
The target in series [9] is Histone-lysine N-methyltransferase KMT5B (Homo sapiens) (UniProt Q4FZB7). Put plainly: Inhibition of […] (unknown origin) using H4 K20Me1 peptide in presence of SAM. A digest of the protocol:
as §2

Series [10] deals with Glutamate NMDA receptor (Rattus norvegicus) (UniProt P35439+Q00959+Q00960+Q00961+Q62645+Q8VHN2+Q9R1M7). Description: Inhibition of rat NMDA glutamate receptor at 1 uM relative to control. Type of series: protein-complex assay.
The test system of series [11] is MOLM-13. Put plainly: Inhibition of HOXA9 level in human MOLM-13 cells at 1 uM measured after 7 days by SYBR green staining based PCR analysis. Type of series: functional, cell-based. The note with it: time 7.0 day. A digest of the protocol:
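RNA was extracted with Qiazol and reverse-transcribed. SYBR green qPCR used gene-specific primer pairs for HOXA9 and Meis1.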

Series [12] deals with MOLM-13. Put plainly: Downregulation of H3K79me2 in human MOLM-13 cells measured for 3 to 7 days by immuno blot analysis. Type of series: functional, cell-based. The note with it: dose 1.0 µM, time 3-7 day. In a few lines: as §1
Series [13] has as its target Sigma non-opioid intracellular receptor 1 (Homo sapiens) (UniProt Q99720). Description: Inhibition of human sigma 1 receptor at 1 uM relative to control.
Series [14] addresses N-lysine methyltransferase KMT5A (Homo sapiens) (UniProt Q9NQR1). Put plainly: Inhibition of SETD8 (unknown origin) using […] in presence of SAM. A digest of the protocol:
as §2

Histone-lysine N-methyltransferase KMT5B (Homo sapiens), sequence (Q4FZB7 whole entry, looked up): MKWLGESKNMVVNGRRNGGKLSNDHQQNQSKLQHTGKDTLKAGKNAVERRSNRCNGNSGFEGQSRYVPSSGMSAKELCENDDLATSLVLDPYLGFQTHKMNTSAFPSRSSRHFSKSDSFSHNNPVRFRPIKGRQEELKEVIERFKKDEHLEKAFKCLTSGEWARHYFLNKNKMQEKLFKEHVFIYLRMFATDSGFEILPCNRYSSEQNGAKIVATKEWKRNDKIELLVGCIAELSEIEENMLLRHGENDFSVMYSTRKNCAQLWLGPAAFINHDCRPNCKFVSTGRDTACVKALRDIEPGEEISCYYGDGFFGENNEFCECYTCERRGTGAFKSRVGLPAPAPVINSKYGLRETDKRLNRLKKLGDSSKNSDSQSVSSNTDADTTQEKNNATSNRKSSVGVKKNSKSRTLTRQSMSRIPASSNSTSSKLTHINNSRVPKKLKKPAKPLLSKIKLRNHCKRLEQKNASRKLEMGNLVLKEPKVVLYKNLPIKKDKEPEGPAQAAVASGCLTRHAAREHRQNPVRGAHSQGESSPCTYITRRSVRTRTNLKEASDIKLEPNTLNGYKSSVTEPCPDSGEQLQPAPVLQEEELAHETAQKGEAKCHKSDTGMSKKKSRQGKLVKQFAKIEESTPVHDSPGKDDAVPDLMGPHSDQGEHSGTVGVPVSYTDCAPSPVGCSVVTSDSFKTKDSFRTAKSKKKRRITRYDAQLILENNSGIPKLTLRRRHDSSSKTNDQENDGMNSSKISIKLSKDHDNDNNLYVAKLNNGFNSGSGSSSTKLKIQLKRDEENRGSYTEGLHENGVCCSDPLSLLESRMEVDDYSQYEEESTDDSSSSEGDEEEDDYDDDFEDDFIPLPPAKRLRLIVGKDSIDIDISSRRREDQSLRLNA
Sigma non-opioid intracellular receptor 1 (Homo sapiens), sequence (Q99720 whole entry): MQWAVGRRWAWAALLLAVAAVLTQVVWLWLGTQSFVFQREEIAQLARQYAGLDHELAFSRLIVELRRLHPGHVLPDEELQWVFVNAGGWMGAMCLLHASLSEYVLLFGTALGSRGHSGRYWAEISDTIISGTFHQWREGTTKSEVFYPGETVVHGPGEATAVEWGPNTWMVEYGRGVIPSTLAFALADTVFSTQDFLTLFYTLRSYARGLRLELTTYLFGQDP
D(1A) dopamine receptor (Homo sapiens), sequence (P21728 whole entry): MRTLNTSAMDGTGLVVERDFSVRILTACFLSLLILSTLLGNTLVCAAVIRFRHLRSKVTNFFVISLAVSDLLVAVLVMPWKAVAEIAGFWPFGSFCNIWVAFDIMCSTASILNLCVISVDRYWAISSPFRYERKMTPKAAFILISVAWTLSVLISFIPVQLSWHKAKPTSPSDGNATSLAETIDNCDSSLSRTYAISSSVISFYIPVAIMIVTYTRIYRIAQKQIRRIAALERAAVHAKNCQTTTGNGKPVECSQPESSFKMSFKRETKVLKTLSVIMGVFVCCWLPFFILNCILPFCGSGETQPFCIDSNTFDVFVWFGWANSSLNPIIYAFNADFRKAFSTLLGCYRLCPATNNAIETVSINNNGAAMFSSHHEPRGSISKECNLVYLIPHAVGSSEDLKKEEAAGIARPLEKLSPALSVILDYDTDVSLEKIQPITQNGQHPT
Beta-2 adrenergic receptor (Homo sapiens), sequence (P07550 whole entry, looked up): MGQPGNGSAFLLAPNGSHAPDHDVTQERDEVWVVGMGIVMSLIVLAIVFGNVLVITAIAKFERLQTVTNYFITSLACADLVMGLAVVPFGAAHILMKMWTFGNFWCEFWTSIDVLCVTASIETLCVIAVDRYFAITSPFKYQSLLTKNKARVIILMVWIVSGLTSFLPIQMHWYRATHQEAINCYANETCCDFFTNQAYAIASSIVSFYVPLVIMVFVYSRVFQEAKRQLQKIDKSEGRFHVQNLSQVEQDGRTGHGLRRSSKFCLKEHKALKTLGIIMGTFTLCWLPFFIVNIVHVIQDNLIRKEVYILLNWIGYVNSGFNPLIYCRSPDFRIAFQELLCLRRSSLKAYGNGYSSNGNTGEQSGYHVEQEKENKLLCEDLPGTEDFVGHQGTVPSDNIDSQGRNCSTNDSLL
N-lysine methyltransferase KMT5A (Homo sapiens), sequence (Q9NQR1 whole entry): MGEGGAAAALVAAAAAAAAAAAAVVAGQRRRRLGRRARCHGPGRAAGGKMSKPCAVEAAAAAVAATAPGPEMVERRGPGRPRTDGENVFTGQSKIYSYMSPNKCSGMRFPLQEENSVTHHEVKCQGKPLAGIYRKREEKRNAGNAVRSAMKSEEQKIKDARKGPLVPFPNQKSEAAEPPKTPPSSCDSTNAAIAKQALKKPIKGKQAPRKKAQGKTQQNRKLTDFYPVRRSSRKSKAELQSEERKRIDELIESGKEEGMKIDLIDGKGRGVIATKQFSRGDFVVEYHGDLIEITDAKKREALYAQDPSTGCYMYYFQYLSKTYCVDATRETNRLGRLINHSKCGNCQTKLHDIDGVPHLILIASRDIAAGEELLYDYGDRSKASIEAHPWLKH
Histone-lysine N-methyltransferase KMT5C (Homo sapiens), sequence (Q86Y97 whole entry, looked up): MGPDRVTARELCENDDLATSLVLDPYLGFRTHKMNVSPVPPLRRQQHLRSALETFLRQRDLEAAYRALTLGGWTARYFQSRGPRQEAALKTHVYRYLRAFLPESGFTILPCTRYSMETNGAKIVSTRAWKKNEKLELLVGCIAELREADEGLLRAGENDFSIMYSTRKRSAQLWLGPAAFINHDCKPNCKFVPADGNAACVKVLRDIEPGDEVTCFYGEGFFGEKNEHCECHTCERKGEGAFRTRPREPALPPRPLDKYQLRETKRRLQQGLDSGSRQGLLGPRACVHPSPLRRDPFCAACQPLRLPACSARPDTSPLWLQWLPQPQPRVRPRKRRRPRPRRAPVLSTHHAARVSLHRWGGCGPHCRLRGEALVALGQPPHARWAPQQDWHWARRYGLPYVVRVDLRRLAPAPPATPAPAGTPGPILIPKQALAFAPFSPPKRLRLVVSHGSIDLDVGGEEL
Histone-lysine N-methyltransferase, H3 lysine-79 specific, sequence (Q8TEK3 whole entry, the tested form may be a part): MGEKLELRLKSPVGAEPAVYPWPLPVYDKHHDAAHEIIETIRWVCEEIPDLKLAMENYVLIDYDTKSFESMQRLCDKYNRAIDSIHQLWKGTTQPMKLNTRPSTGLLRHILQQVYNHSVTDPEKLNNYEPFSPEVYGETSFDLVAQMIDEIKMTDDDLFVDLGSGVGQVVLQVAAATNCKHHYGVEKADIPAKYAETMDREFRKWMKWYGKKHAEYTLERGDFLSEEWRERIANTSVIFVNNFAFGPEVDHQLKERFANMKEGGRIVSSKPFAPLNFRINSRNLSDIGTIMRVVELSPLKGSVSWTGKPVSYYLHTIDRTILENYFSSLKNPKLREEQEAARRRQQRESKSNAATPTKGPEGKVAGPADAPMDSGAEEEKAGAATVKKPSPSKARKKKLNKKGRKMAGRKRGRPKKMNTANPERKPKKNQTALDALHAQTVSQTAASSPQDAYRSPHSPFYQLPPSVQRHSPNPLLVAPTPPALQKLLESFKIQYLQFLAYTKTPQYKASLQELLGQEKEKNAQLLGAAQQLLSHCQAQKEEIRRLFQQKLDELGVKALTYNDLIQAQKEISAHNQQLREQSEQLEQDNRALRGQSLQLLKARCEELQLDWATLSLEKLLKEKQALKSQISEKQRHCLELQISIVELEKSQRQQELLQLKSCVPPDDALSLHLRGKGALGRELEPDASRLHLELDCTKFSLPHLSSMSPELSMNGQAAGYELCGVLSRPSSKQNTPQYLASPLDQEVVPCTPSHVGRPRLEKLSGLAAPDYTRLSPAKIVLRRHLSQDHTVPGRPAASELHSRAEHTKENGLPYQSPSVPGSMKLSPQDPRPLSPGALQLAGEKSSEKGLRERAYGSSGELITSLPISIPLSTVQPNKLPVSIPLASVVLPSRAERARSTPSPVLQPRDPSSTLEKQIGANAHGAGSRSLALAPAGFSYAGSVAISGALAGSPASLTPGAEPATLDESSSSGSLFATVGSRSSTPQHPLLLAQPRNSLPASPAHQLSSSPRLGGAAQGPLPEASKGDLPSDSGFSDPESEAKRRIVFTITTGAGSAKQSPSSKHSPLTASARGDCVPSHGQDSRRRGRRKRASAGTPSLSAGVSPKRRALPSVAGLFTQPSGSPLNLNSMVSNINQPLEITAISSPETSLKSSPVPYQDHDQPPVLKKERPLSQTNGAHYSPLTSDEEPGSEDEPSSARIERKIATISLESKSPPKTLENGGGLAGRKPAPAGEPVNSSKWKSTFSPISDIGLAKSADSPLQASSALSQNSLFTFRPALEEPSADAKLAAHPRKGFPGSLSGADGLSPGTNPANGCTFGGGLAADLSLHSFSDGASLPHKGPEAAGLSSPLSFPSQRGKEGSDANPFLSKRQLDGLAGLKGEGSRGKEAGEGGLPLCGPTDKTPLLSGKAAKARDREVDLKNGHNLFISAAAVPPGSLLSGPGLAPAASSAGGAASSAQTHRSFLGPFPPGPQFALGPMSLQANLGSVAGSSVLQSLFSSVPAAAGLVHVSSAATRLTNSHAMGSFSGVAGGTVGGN

The term inhibition denotes the change of the read-out against control, counted positive when it falls. Usually Papp A→B stands for the apparent permeability from the apical to the basolateral side of a cell layer. The Kd is the equilibrium constant for the complex coming apart. Take `CC(C)N(CCCNC(=O)Nc1ccc(C(C)(C)C)cc1)C[C@H]1O[C@@H](n2cc(Br)c3c(N)ncnc32)[C@H](O)[C@@H]1O`: the results for the Activity entry in series [1] and in series [12] were “Tde” and “Dose-Dependent Effect”, respectively. The inhibition is 7% in [2]; 13% in series [3]; 8% in series [4]; -1% in series [8]; 0% in series [10]; -10% in [13]. For the same molecule, the Papp A→B at 1.5 h, 10 µM in series [5] worked out at 5.7 ×10⁻⁶ cm/s. The inhibition entry in series [6], in [9] and in [14] was “inactive” throughout. Besides, the equilibrium dissociation constant (Kd) in [7] is 0.06 nM. Further, the inhibition result in series [11] is “Active”.
